ChEMBL document CHEMBL1123811, “gem-Diphosphonate and gem-phosphonate-phosphate compounds with specific high density lipoprotein inducing activity” (1987)

What was measured:
Assay type in all cases: functional
Set-up in all cases: concentration or dose not given beside the values
Rattus norvegicus [1] = organism: Rattus norvegicus; assay: Activity to induce the elevation of alpha/beta cholesterol ratio of male Wistar rats
Outline: (§1)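 Wistar rats on normal diet; groups were vehicle control, an internal-standard diphosphonate, and test compounds. Dosed daily for 4 days; diphosphonates were dissolved in water or suspended in 1% (carboxymethyl)cellulose, 4 mL/kg. On day 5, after overnight fast, rats were killed under ether. EDTA plasma was assayed enzymatically for HDL-C after heparin-CaCl2 precipitation of VLDL/LDL, phospholipids, triglycerides and α/β-cholesterol ratio. Results are given as % of control.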

Rattus norvegicus [2] = organism: Rattus norvegicus; assay: Activity to induce the elevation of phospholipids of male Wistar rats; outline: as §1
Rattus norvegicus [3] = organism: Rattus norvegicus; assay: Activity to induce the elevation of triglycerides of male Wistar rats; outline: as §1
Rattus norvegicus [4] = organism: Rattus norvegicus; assay: Activity to induce the elevation of HDL(High Density Lipoproteins)-Cholesterol of male Wistar rats; outline: as §1

Compound	Percent change in alpha/beta cholesterol ratio versus control (Rattus norvegicus [1]) [%]	Plasma phospholipids, % change versus control (Rattus norvegicus [2]) [%]	Percent change in plasma triglycerides versus control (Rattus norvegicus [3]) [%]	HDL-cholesterol change relative to control (%) (Rattus norvegicus [4])
CCOP(=O)(OCC)C(CCCc1ccccc1)P(=O)(OCC)OCC	33	17	46	62
COP(=O)(OC)C(O)(c1ccc(C)cc1)P(=O)(OC)OC	68	19	43	19
O=P(O)(O)C(CCc1ccccc1)P(=O)(O)O	-27	-16	-17	-24
COP(=O)(OC)OC(c1ccc(C)cc1)P(=O)(OC)OC (stereo not drawn)	47	-8	-33	4
O=P(O)(O)C(CCCc1ccccc1)P(=O)(O)O	14	12	11	3
CCOP(=O)(OCC)C(Cc1ccc(Cl)cc1)P(=O)(OCC)OCC	22	23	8	26
COP(=O)(OC)OC(c1ccc2ccccc2c1)P(=O)(OC)OC (stereo not drawn)	134	27	28	47
COP(=O)(OC)OC(c1ccccc1Cl)P(=O)(OC)OC (stereo not drawn)	34	22	-42	
COP(=O)(OC)OC(c1cccc(Br)c1)P(=O)(OC)OC (stereo not drawn)	71	3	14	28
CCOP(=O)(OCC)OC(c1ccc(Cl)cc1)P(=O)(OCC)OCC (stereo not drawn)	-6	16	8	15
CCCCOP(=O)(OCCCC)C(Cc1ccc(Cl)cc1)P(=O)(OCCCC)OCCCC	2	6	1	0
COP(=O)(OC)C(O)(C(C)(C)Oc1ccc(Cl)cc1)P(=O)(OC)OC	-8	26	-33	8
COP(=O)(OC)C(CCCOc1ccccc1)P(=O)(OC)OC	-13	-11	2	6
COP(=O)(OC)C(O)(c1ccccc1)P(=O)(OC)OC	80	57	4	13
COP(=O)(OC)OC(c1ccc(Cl)cc1Cl)P(=O)(OC)OC (stereo not drawn)	39	28	13	51
COP(=O)(OC)C(CCc1ccccc1)P(=O)(OC)OC	82	16	22	40
COP(=O)(OC)C(O)(C(C)(C)C)P(=O)(OC)OC	32	-43	24	0
COP(=O)(OC)OC(c1cc(C)ccc1C)P(=O)(OC)OC (stereo not drawn)	15	-16	-3	10
COP(=O)(OC)OC(c1ccc(C(=O)c2ccc(Cl)cc2)cc1)P(=O)(OC)OC (stereo not drawn)	55	53	0	33
COP(=O)(OC)OC(c1cccc(Cl)c1)P(=O)(OC)OC (stereo not drawn)	69	14	-37	56

Compound	Percent change in alpha/beta cholesterol ratio versus control (Rattus norvegicus [1]) [%]	Plasma phospholipids, % change versus control (Rattus norvegicus [2]) [%]	Percent change in plasma triglycerides versus control (Rattus norvegicus [3]) [%]	HDL-cholesterol change relative to control (%) (Rattus norvegicus [4])
COP(=O)(OC)OC(c1ccccc1)P(=O)(OC)OC (stereo not drawn)	76	21	32	4
COP(=O)(OC)OC(c1ccc(-c2ccccc2)cc1)P(=O)(OC)OC (stereo not drawn)	40	18	0	24
CCOP(=O)(OCC)C(CCOc1ccccc1)P(=O)(OCC)OCC	26	25	-38	29
O=P(O)(O)C(CCCOc1ccccc1)P(=O)(O)O	-57	-6	-7	-18
COP(=O)(OC)C(Cc1ccc(Cl)cc1)P(=O)(OC)OC	75	51	62	38
COc1ccc(C(OP(=O)(OC)OC)P(=O)(OC)OC)cc1 (stereo not drawn)	2	-3	41	0
COP(=O)(O)C(CCCc1ccccc1)P(=O)(O)OC (stereo not drawn)	-23	11	9	-9
CCCOP(=O)(OCCC)OC(c1ccc(Cl)cc1)P(=O)(OCCC)OCCC (stereo not drawn)	4	4	-17	-6
CC(C)OP(=O)(OC(C)C)OC(c1ccc(Cl)cc1)P(=O)(OC(C)C)OC(C)C (stereo not drawn)	-46	-20	-37	-34
CCOP(=O)(OCC)C(CCCOc1ccccc1)P(=O)(OCC)OCC	37	0	0	16
CCCCCC(O)(P(=O)(OC)OC)P(=O)(OC)OC	-17	10	-21	-16
COP(=O)(OC)C(O)(c1ccc(-c2ccccc2)cc1)P(=O)(OC)OC	5	1	5	74
COP(=O)(OC)C(O)(c1ccc2ccccc2c1)P(=O)(OC)OC	51	25	24	35
COP(=O)(OC)OC(C(C)C)P(=O)(OC)OC (stereo not drawn)	38	7	-26	15
O=P(O)(O)C(Cc1ccc(Cl)cc1)P(=O)(O)O	-40	0	-146	
COP(=O)(OC)OC(C1CCCCC1)P(=O)(OC)OC (stereo not drawn)	-20	0	-46	5
COP(=O)(OC)C(O)(c1ccc(C(=O)c2ccc(Cl)cc2)cc1)P(=O)(OC)OC	46	39	-16	22
COP(=O)(OC)OC(C(C)(C)c1ccc(Cl)cc1)P(=O)(OC)OC (stereo not drawn)	59	37	-7	56
COP(=O)(OC)OC(c1ccc(F)cc1)P(=O)(OC)OC (stereo not drawn)	81	2	-9	40
CCCCOP(=O)(OCCCC)OC(c1ccc(Cl)cc1)P(=O)(OCCCC)OCCCC (stereo not drawn)	-53	13	-11	-10
